Test system: MS2 coat protein
Assay: apparent Kd, MS2 coat protein; higher = weaker binding; RNA-MaP array; FMN 200 µM where present
Procedure, shortened: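 Stalled E. coli RNA polymerase produced the designs on Illumina sequencing-chip clusters. SNAP-549-labelled MS2 coat protein was added from 0.7 or 1.5 nM, doubling to 3 µM, without and then with constant ligand, in 100 mM Tris-HCl pH 7.5, 80 mM KCl, 4 mM MgCl2, BSA, DTT, yeast tRNA and Tween-20. The apparent Kd is the median of filtered per-cluster fits of green signal normalised to red-channel RNA signal and control-cluster median Fmax.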

[1] = designed as: OFF switch for flavin mononucleotide, no ligand
[2] = ligand present: flavin mononucleotide, designed as: OFF switch for flavin mononucleotide
[3] = designed as: ON switch for flavin mononucleotide, no ligand
[4] = ligand present: flavin mononucleotide, designed as: ON switch for flavin mononucleotide

Sequence	apparent Kd [1] [nM]	apparent Kd [2] [nM]	apparent Kd [3] [nM]	apparent Kd [4] [nM]
UGGGUAAAUGUAGGAUAUUUAUAUUAAUAGUAUGGAGAAGGACAUGAGGAUCACCCAUGUACAGGGAGUUACCCAUUUCCUCUC	670	662		
GUAUUUGAAGUAAGGAUAUGCCUCUGGAAACGGAGGUAGAAGGUACAUGAGGAUCACCCAUGUUUCUCUCUUGG	16.9	27.3		
AUGCUUCACACAGGAUAUUACAACAUGAGGAUCACCCAUGUACAUGACAUGAGGAUCACCCAUGUUAAGAAGGGUGUGAAGCAU	261	505		
GAUGUUCUGGUCAGGAUAUGCAUCCGUCGGCCGGAGCAGAAGGGACAUGAGGAUCACCCAUGUGCGGGUACAAA	38.7	38.3		
GUGUACGUAGGAUAUACAUGAGGAUCACCCAUGUGAAUAAGAUAGAAUAAGAUAAAGUGUAGAAGGACGAGUGU	37.3	30.5		
UACCACGACAACGCGGUAUCACAUGAGGAUCACCCAUGUUCACAGGAUAUGCGAUAGCCAACGAAGCAGAAGGGUGAUUACUUA			70.2	158
AGUGUCAUCGAGAAGGCCUUAACAUGAGGAUCACCCAUGUUAUAACAUGGGAGGAUAUCGAUGAUACAGCUACGUUUCGUAGCA			286	18.2
UUCAGCUCGUGAGGAUAUACAUGUGCUGGAAACAGCAUUAAAUAAUUCACAUGAGGAUCACCCAUGUAGAAGGCACGAGCUGAG	17	34.4		
AUCAGCUCGUCAGGAUAUACGUCACUGCGUCAGCAAUGUGGUAAGAUCACAUGAGGAUCACCCAUGUAGAAGGGACGAGCUGAU	29.9	289		
CUCUUAGCAGGAUAUACAUUAUCCCAGUCAUGGUCGGCGACACAUGAGGAUCACCCAUGUAGAAGGGCUAUGAG	23.4	52.8		
AAGUCUGGACGAGGAUAUCAGUUGUAUCUAGAAUCAACAUGAGGAUCACCCAUGUUGCAAUAGGGUGAGAAGGCGUUUGGGCAA			81.8	18.1
UGAUAGGACAGAGGAUAUACGUAUAAUUACCUCUACAUGAGGAUCACCCAUGUAGAAGGCUGUCCUAUCUAAGUCGGAAACGAC	5.99	6.88		
UACAGACAUGAGGAUCACCCAUGUAAGGAUAUCGGUACCGAUGGCAUAAUCUGCUCGGCGAGAAGGUACAGUGU	22.6	24.9		
UAAAACGGAGGAUAUACUGACCCUCAAAACAGACGCGCUGGACAUGAGGAUCACCCAUGUAGAAGGCCGAAUGC	26.3	61.9		
CCGAUGGUAUACUAGGAUAUGGGCGCCCUUACAUGAGGAUCACCCAUGUUUACACAAAUCCGCGGCCAGAAGGAGUUCAUGGGAG			184	133
UGUCGGAGCAGAGGAUAUUACAUGAGGAUCACCCAUGUAUGAACCAAUAGCUGGAAUCAGCAAUGUAAGAAGGCUGCUCCGACA	17.5	167		
GGCUUGCAGCUAGGAUAUGGGCGAUCACAUGAGGAUCACCCAUGUCAACAUCAAAACAAGAUUAACCAGAAGGAGCCGCGGGUC			21.3	705
GCGAUUUUGUAGAAGGUACGUUAUAAGACAAUGUAAGGAUAUACUGACAUGAGGAUCACCCAUGUAUAAAUAGUUAACAGUCGC			8.89	6.68
CCUGUGGCAUGAGGAUAUGGUCAGCUUUGCUGACCAGAAGGCAUGUCAAUAGACAUGAGGAUCACCCAUGUAGUUAACACAGGA			535	42.6
AGCUCGCGAAGAGGAUAUACAGCGGCGACCUAUCAUGACGAGCGGGUUACAUGAGGAUCACCCAUGUAGAAGGCUUCCCGACUC	26.6	73.9		
AGUUGUUCAGGAUAUGAUGAAUAUUACAUGAGGAUCACCCAUGUAGAUCCUGAAUAUGAAUCAGAAGGGAAUAUUU	15.3	32.5		
AUUAUUGACGUAGGAUAUUCUUACAUGAGGAUCACCCAUGUUAUUUGGGAACUAGGAAUAUUUUAGAAGAAGGACGUUGUUAAA			230	173
GGAUAGGACAGAGGAUAUACGUGCUAGAGAUACUAGCAAAAUUUCCUCACAUGAGGAUCACCCAUGUAGAAGGCUGUCCGAUCG	14.6	323		
GGUUGGCGAGGAUAUACAUGAGGAUCACCCAUGUGGUCCUGCGAUAGAAUCGCCCUUUGUAGAAGGCGCGGGUC	67	55.2		
GCAACGCCUGACAUGAGGAUCACCCAUGUUAGAUUGUUAUGUCAGGAUAUAGUCUCGAAACGAGACUAGAAGGGAUAUGUUGCU			888	122
GCCUCAUCCGUCAGGAUAUACAGCCGCUCCCUGUUGUAGAAGGGACAUGAGGAUCACCCAUGUACGUACCACCC	53.6	117		
UCGAGUGGUUAGGAUAUCAUUGGUGCAUAUCAUUGAGAAGGAACUACAUGAGGAUCACCCAUGUGGCAGUGAUA	28.2	126		
UCUACAUAAAUUCAUCAAUACAGAAAGGAUAUGAGAUACAUGAGGAUCACCCAUGUGCAUGGGAAUUAGAAGGUUCAAUUAACU	98.5	67.2		

Sequence	apparent Kd [1] [nM]	apparent Kd [2] [nM]	apparent Kd [3] [nM]	apparent Kd [4] [nM]
ACCAUUUACUAAUCCUCUAUACAUGAGGAUCACCCAUGUUAAGAGGAUAUCAUCGUUCGCCGCGUUGAGAAGGCUUAGCAUUCG	14.8	23.1		
GGAUUUACUGAGGAUAUUGCAUCACCCGACUGAUAAGAAGGCAGAACAUGAGGAUCACCCAUGUGGGUACUCAC	53.7	63.2		
GGAUGUCAAAGACAUCCUUAACGAACAUGAGGAUCACCCAUGUAGGAUAUGCUACUCAAAGAGUAGCAGAAGGACAUGUGCCUU	34.5	270		
AUCCGGCGUGUAGGAUAUGGAUCCGAUUAGGAUCCAGAAGGACAUGAGGAUCACCCAUGUACAUGUAAACAGUCAUCACCGGAA	10.2	49.4		
AAGUUUAACGAAGGAUAUGGUUACAUGAGGAUCACCCAUGUAAUGGUUGUGAUAUUGAUUAAGUUCCAGAAGGUCGUAUACAUA	109	301		
ACAUUUUAUGCAGGAUAUUGACAUAGGAUUAAACAAGAAGGGCAUUACAUGAGGAUCACCCAUGUUUUAUUGGUAUAUAAGUUC		14		
GAAAAGGUAGGAUAUACGAAAAAAAAGGGUAGAAAAAAAACACAUGAGGAUCACCCAUGUAGAAGGACCAAAAG	31.9	94.1		
CCAUGGUGGGCAGGAUAUCGUCCAGCUUGCGGACGAGAAGGGCCAGAACAUGAGGAUCACCCAUGUGAAAGGCGGGUUGUCCAA	21.6	103		
UUAGAUUAUUGAGGAUAUGGAUCUUAUUAUUAACCAGAAGGCAAACUCAACAUGAGGAUCACCCAUGUAUAAAGGGUAUUAGUU	89.5	83.4		
UUUCCACAUGAGGAUCACCCAUGUAAGGAUAUGUAGCGCGGGCUGGUGUCCGAGUGUUACAGAAGGUGCUGGCG	26.3	33.7		
UCGUGCCGGGUUACGAUCGACCCACAUGAGGAUCACCCAUGUAGAAGGACCAGCGUCGGCCCUUGGUAGGAUAUACAUGAAAUC	106	135		
GAUUCACAUGAGGAUCACCCAUGUCGUUUUAUGGGAGGAUAUACGUGGACCGUAGUCCGCGUAGAAGGCCUAAUUG			102	30.4
GGUUUAGGCGAAGGAUAUCCGUCGCGAGAUACUGGAGAAGGUCGCCUUAAUACAUGAGGAUCACCCAUGUGGCGGGUGAACCAC	326	47.6		
UUGCAGUGCGGGUAGGAUAUGUAGGGUGGUACAUGAGGAUCACCCAUGUAUCCACCCUUCGACCGGCAGAAGGGCCUGUCACCGC			15.2	14.8
GCAAGAAUAGGAUAUACACCGUGUCAGCUUUUAUAUAUCGCACAUGAGGAUCACCCAUGUAGAAGGGUUCUCUG	420	353		
GGUGCGUAUGUGAGGAUAUGCUGGUCCUUGGAUCGGCAGAAGGCACAUGAGGAUCACCCAUGUGGUGUCGUACC	339	24.4		
UCUUUACAUGAGGAUCACCCAUGUGAGGAUAUGGAUUCGCUGGCCGUAGCCAGUGGAUCCAGAAGGCGCGUGAU	74.7	64.9		
GAUUCACAUGAGGAUCACCCAUGUCGUAAUAUGGGAGGAUAUACGUGGACCGUAGUCCGCGUAGAAGGCCUAAUUG			172	36.6
CAGCGAAAGUAGAAGGCAGUACUGAUACAGUACUGAGGAUAUACAUGAGGAUCACCCAUGUACUUCAGCUGGAAAUAAAUAAAA	5.59	6.32		
UUUUAACAUGAGGAUCACCCAUGUGAGGAUAUCGAAAUUUAUAUUAAUAUUUAUUAAACGAGAAGGCACAUUUU	82.2	80.7		
UAUAUAUAGUAAGGAUAUGUAUUUAUUUUACAAACAGAAGGUACUGACAUGAGGAUCACCCAUGUUUUAGUGUGGGCAUGUAGA	61.1	76.1		
CAAAGUAGCACAGGAUAUCAUACAUGAGGAUCACCCAUGUCAAGAAGCAAAUGAGAAGGGUGCAGACGGUGUUGGAGCGGUUGC			68.6	7.02
AGCAUGUGAGGAUAUGUGACCCUCGUCCUAAGGACAAGGGAAUAGAAGGCACAUGAGGAUCACCCAUGUGAUGA	54.6	168		
AGGUGACAUGAGGAUCACCCAUGUCAGGAUAUAUACACCGCCGGCGUGAAGCCGACGGAUAGAAGGGACAAAAU	16.6	21.6		
AAAGACAGACAUGAGGAUCACCCAUGUUACGAAGAUACUGGGAGAAGGGCGAUUGCAAAGCAAUCGCAGGAUAUUCGUAUUGUC			25.8	13.2
AGCUCAAAAGUGAGGAUAUCUAGGGUCAAAUGACCGGAGAAGGCACAUGAGGAUCACCCAUGUAACGCCAUGGA	12.9	31.6		
UCUGGUCGAGGAUAUACAUAACGUGCUUCGGCACGAGAUCUACAUGAGGAUCACCCAUGUAGAAGGCGACCAGA	16.7	46.7		
